Assay results reported in the M2OR odorant receptor database.

How the values were obtained:
Conditions in all cases: stereoisomer not certain
[1] = biological target: T1, UniProt Q8VGX8
T1 sequence (whole entry): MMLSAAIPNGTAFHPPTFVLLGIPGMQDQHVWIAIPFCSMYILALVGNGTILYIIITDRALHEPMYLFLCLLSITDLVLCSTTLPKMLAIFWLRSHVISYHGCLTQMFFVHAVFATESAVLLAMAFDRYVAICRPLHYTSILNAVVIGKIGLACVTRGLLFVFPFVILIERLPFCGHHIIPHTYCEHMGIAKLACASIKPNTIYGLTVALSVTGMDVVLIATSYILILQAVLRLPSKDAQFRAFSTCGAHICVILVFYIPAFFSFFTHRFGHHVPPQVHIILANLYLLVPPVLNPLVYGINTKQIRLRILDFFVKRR
Method in brief: (§1)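 Assay methods differ from source to source, frequently being transient luciferase assays in mammalian cell lines. For each receptor–molecule pair, the label responsive (active) applies when the original authors judged the measured signal statistically different from baseline, and non-responsive (inactive) applies otherwise.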

[2] = biological target: T2, UniProt Q8VGY6
T2 sequence (whole entry): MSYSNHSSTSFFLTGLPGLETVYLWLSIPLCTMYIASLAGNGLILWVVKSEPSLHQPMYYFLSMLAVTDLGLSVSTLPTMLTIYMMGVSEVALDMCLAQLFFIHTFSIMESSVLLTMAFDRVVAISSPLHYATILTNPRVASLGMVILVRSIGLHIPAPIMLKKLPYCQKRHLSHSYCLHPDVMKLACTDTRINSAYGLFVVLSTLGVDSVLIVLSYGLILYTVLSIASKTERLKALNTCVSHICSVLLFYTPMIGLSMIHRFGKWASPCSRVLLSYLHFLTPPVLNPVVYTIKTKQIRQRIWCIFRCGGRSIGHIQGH
Method in brief: as §1

[3] = biological target: T3, UniProt Q8VGZ2
T3 sequence (whole entry): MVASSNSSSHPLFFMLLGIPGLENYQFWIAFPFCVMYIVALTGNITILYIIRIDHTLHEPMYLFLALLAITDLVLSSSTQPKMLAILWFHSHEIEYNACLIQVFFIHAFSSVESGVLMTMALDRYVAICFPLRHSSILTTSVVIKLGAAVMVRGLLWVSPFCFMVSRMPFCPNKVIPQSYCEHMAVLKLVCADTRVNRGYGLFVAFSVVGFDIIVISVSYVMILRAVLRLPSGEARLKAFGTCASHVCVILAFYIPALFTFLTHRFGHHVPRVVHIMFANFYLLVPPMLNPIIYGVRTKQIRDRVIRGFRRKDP
Method in brief: as §1

[4] = biological target: T4, UniProt Q8VGZ7
T4 sequence (whole entry): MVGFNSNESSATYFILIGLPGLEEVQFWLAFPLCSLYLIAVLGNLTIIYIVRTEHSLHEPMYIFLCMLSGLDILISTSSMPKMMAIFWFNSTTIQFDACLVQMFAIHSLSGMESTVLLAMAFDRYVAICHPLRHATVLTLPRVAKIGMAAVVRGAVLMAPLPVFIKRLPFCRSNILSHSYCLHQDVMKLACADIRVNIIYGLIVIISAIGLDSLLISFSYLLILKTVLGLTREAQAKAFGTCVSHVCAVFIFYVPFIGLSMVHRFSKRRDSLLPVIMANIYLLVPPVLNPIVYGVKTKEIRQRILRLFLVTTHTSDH
Method in brief: as §1

[5] = biological target: T5, UniProt Q8VH10
T5 sequence (whole entry): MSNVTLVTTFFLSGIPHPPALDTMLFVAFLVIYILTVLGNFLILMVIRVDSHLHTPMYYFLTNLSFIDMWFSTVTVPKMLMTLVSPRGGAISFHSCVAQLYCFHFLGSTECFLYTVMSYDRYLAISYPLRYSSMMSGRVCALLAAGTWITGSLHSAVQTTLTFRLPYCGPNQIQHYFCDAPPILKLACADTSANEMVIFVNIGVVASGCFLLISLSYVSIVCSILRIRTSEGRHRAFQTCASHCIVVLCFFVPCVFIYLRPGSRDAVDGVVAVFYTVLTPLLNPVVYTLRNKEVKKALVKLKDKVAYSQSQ
Method in brief: as §1

[6] = biological target: T6, UniProt Q8VH16
T6 sequence (whole entry): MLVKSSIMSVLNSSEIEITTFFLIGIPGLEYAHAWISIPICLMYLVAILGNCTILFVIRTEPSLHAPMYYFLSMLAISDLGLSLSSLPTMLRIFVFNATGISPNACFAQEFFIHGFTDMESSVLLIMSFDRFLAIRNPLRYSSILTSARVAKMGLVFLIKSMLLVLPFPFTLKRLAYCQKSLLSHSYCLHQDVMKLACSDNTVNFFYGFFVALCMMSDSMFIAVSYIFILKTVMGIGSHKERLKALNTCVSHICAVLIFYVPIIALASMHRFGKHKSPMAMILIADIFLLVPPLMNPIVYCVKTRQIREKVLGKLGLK
Method in brief: as §1

[7] = biological target: T7, UniProt Q8VH18
T7 sequence (whole entry): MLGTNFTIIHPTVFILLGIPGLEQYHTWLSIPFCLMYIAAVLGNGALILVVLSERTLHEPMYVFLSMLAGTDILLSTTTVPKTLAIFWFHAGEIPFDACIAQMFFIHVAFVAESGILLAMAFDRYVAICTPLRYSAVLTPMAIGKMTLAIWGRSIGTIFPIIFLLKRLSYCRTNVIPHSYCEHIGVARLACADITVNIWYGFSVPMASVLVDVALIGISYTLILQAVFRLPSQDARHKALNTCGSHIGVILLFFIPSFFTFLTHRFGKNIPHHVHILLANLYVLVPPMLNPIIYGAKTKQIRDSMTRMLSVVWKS
Method in brief: as §1

[8] = biological target: T8, UniProt Q8VH20
T8 sequence (whole entry): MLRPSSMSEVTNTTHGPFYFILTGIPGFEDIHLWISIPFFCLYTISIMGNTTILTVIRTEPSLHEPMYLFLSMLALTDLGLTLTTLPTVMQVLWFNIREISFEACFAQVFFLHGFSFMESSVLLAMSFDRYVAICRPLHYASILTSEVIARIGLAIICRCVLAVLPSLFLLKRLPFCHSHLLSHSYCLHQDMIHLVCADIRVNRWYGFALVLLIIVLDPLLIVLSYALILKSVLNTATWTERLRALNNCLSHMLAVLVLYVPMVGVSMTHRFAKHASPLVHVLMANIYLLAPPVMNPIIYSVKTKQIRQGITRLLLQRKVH
Method in brief: as §1

[9] = biological target: T9, UniProt Q8VH21
T9 sequence (whole entry): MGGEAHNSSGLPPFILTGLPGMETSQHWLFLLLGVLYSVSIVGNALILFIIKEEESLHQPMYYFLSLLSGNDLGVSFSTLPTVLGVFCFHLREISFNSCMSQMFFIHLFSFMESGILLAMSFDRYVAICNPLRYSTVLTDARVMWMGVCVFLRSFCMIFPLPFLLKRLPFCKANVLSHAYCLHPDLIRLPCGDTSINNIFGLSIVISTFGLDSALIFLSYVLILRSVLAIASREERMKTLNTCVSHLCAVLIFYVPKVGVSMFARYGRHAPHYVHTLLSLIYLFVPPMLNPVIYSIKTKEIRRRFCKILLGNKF
Method in brief: as §1

[10] = biological target: T10, UniProt Q924H8
T10 sequence (whole entry): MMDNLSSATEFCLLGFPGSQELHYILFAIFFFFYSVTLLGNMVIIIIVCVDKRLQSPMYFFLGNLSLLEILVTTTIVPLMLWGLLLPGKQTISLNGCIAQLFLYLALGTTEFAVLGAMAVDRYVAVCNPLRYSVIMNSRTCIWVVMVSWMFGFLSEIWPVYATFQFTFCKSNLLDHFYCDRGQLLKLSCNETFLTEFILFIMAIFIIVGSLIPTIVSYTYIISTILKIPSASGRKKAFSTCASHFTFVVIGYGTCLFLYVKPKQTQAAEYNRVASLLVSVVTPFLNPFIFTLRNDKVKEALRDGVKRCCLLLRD
Method in brief: as §1

[11] = biological target: T11, UniProt Q924X8
T11 sequence (whole entry): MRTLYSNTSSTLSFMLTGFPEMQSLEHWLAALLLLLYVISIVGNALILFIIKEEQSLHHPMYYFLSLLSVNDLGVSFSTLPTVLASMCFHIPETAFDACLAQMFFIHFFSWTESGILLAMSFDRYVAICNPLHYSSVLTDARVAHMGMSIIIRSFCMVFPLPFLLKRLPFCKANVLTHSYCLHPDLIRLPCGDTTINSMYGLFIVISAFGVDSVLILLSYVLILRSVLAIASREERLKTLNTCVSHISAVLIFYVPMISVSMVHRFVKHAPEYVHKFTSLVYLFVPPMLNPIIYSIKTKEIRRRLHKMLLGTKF
Method in brief: as §1

[12] = biological target: T12, UniProt Q99NH4
T12 sequence (whole entry): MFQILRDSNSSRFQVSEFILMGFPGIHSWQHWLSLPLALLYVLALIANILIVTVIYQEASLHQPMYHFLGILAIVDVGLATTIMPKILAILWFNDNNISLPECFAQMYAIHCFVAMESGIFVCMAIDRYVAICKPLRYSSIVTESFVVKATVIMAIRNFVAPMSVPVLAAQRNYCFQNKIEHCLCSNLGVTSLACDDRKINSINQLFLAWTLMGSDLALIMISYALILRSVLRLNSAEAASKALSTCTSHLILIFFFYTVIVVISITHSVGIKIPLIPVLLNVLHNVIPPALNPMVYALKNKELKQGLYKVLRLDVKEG
Method in brief: as §1

[13] = biological target: T13, UniProt Q9EPN9
T13 sequence (whole entry): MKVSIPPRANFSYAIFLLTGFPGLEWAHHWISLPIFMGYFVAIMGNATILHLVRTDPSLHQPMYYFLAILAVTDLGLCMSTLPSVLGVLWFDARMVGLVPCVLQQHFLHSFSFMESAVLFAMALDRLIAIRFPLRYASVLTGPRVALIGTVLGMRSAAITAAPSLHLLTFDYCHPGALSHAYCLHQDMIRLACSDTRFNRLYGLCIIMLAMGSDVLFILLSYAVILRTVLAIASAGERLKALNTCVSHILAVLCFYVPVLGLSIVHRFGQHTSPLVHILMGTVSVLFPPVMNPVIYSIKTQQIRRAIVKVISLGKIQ
Method in brief: as §1

[14] = biological target: UniProt Q9R0K2
Sequence of UniProt Q9R0K2 (Q9R0K2 as listed by the source): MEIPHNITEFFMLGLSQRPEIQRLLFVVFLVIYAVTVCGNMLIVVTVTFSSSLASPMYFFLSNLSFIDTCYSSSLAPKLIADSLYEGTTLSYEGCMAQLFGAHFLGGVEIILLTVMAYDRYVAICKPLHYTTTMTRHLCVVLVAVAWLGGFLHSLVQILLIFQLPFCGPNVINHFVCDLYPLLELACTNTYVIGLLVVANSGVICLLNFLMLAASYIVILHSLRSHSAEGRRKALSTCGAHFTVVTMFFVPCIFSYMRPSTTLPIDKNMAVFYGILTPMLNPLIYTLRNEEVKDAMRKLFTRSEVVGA
Method in brief: as §1

[15] = biological target: T14, UniProt Q9WU86
T14 sequence (whole entry): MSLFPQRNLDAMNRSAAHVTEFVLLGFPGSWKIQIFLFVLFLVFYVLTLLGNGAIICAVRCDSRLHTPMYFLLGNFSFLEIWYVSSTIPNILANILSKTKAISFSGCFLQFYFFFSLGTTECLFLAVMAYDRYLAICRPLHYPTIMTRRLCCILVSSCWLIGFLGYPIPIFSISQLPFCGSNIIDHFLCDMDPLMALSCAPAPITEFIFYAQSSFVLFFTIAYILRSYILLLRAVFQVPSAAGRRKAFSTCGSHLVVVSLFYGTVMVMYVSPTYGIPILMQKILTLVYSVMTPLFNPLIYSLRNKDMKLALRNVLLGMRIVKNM
Method in brief: as §1

[16] = biological target: T15, UniProt Q9WU94
T15 sequence (whole entry): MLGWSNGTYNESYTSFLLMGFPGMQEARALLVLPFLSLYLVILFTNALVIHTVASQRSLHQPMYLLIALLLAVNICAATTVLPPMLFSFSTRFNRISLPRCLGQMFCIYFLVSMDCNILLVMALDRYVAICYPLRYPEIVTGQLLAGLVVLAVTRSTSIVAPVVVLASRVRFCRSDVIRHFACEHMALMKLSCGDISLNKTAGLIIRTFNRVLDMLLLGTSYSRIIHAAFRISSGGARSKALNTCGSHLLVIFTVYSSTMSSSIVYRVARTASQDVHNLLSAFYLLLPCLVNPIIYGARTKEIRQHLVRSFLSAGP
Method in brief: as §1

[17] = biological target: T16, UniProt Q9WVD7
T16 sequence (whole entry): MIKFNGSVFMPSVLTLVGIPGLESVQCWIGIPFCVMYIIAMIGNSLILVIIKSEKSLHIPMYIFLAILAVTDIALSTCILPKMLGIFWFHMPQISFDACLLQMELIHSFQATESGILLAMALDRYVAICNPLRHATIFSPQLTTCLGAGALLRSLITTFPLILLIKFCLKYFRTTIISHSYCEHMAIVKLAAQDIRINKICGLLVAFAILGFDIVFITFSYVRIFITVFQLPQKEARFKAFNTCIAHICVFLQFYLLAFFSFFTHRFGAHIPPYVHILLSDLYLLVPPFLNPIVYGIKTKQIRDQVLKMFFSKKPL
Method in brief: as §1

[18] = biological target: T17, UniProt Q920P1
T17 sequence (whole entry): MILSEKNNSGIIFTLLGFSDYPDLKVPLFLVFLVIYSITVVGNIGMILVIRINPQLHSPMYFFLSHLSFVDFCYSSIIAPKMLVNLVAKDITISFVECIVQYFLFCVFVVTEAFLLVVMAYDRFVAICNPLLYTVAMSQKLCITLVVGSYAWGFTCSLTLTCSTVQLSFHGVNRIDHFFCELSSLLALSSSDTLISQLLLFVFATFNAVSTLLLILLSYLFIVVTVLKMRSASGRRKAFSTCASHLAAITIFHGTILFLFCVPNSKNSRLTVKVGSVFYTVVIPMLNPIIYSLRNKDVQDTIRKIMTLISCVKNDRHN
Method in brief: as §1

[19] = biological target: T18, UniProt Q920P2
T18 sequence (whole entry): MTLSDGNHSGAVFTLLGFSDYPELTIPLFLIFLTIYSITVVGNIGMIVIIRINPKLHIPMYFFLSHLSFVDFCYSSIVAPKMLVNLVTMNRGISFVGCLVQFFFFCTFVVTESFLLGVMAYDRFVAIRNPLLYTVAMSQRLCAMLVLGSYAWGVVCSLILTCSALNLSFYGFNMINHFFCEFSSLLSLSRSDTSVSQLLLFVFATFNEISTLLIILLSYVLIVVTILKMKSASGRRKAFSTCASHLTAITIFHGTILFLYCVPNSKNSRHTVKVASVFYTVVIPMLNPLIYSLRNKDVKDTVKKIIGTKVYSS
Method in brief: as §1

Measured: odorant receptor agonist call

CCCCCCCCC(=O)O
active: [1] | [3] | [4] | [7] | [8] | [12] | [17]
not listed: [18] | [19]
inactive: all other assays above

CCCCCOC(=O)CCCCC
not listed: [7] | [11] | [12] | [16] | [17] | [18] | [19]
inactive: all other assays above

CCCCCCO
not listed: [18] | [19]
inactive: all other assays above

c1ccccc1
not listed: [7] | [11] | [12] | [16] | [17]
inactive: all other assays above
